The subject of data set [1] is Mus musculus. The data set can be described thus: Tumor uptake in C3H mice bearing RIF tumors, determined by in vivo reflectance spectroscopy following 5.0 umol/kg administration. The format is functional. In outline: (§1)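 Photosensitizer given iv at 5.0 µmol/kg to C3H mice bearing RIF tumors, anesthetized with ketamine xylazine ip. Scattered-light spectrum from tissue was recorded before and after injection. The in vivo drug absorption was taken as the ratio of post- to pre-injection spectra. Tumor and skin were compared at 24 h postinjection.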

Data set [2] in a line: Tumor and skin uptake ratio of the compound. It is filed as functional. In outline:
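C3H mice bearing RIF tumors, anesthetized with ketamine xylazine ip; photosensitizer given iv at 5.0 µmol/kg. Uptake measured by in vivo reflectance spectroscopy: light scattered by tissue recorded before and after injection, and drug absorption taken as the postinjection/preinjection spectral ratio. Tumor versus skin uptake compared at 24 h postinjection.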

Data set [3] deals with Mus musculus. Kind of data set: Skin uptake in C3H mice bearing RIF tumors, determined by in vivo reflectance spectroscopy following 5.0 umol/kg administration. It is filed as functional. The procedure, abridged: as §1
Data set [4] is described as follows: Partition coefficient (logP). The format is physicochemical. The conditions noted are these: octanol/water.

Experimental findings from ChEMBL document CHEMBL1134470, “Synthesis, photophysical properties, tumor uptake, and preliminary in vivo photosensitizing efficacy of a homologous series of 3-(1'-alkyloxy)ethyl-3-devinylpurpurin-18-N-alkylimides with variable lipophilicity” (J Med Chem, 2001) are described below.

For `CCCCCCCCCCCCOC(C)C1=C(C)c2cc3nc(c4c5[nH]c(cc6[nH]c(cc1n2)c(C)c6CC)c(C)c5C(=O)N(CCCCCC)C4=O)[C@@H](CCC(=O)OC)[C@@H]3C` (stereo not given in full), the Tumor uptake in the data set with Mus musculus [1] was 9.4 µM. The Ratio in data set [2] was determined as 2.19. This compound gave a Skin uptake in the data set with Mus musculus [3] of 4.3 µM.

With `CCc1c(C)c2cc3[nH]c(cc4nc(c5c6nc(cc1[nH]2)C(C)=C6C(=O)N(C)C5=O)[C@@H](CCC(=O)OC)[C@@H]4C)c(C)c3C(C)OC` (stereo not given in full), the Tumor uptake with Mus musculus [1] is 0.3 µM. Moreover, the Ratio in data set [2] was 2.87. The same compound yielded a Skin uptake in the data set on Mus musculus [3] of 0.1 µM. Besides, the logP in data set [4] (read-out: logP) came to 5.32.

In the case of `CCCCCCCOC(C)C1=C(C)c2cc3nc(c4c5[nH]c(cc6[nH]c(cc1n2)c(C)c6CC)c(C)c5C(=O)N(CCCCCC)C4=O)[C@@H](CCC(=O)OC)[C@@H]3C` (stereo not given in full), in the data set with Mus musculus [1], the Tumor uptake is 8.2 µM. Also, the Ratio in data set [2] turned out to be 3.15. Also, the Skin uptake with Mus musculus [3] came to 2.6 µM.

For the compound `CCCCCCCCCCOC(C)C1=C(C)c2cc3nc(c4c5[nH]c(cc6[nH]c(cc1n2)c(C)c6CC)c(C)c5C(=O)N(CCC)C4=O)[C@@H](CCC(=O)OC)[C@@H]3C` (stereo not given in full), in the data set with Mus musculus [1], the Tumor uptake was found to be 10.26 µM. Also, the Ratio in data set [2] turned out to be 2.4. Besides, in the data set on Mus musculus [3], the Skin uptake is 4.28 µM. For the same compound, the logP in data set [4] was 10.68.

Regarding `CCCCCCCCCCN1C(=O)c2c3nc(cc4nc(cc5[nH]c(cc6[nH]c2c(c6C)C1=O)c(CC)c5C)C(C(C)OCCC)=C4C)[C@@H](C)[C@@H]3CCC(=O)OC` (stereo not given in full), the Tumor uptake with Mus musculus [1] was found to be 11.5 µM. In addition, in data set [2], the Ratio stood at 1.89. The Skin uptake with Mus musculus [3] was determined as 6.09 µM. In data set [4], the logP came out at 10.83.

In the data set on Mus musculus [1], `CCCCCCCCCCCCOC(C)C1=C(C)c2cc3nc(c4c5[nH]c(cc6[nH]c(cc1n2)c(C)c6CC)c(C)c5C(=O)N(CCCCCCCCCCCC)C4=O)[C@@H](CCC(=O)OC)[C@@H]3C` (stereo not given in full) showed a Tumor uptake of 5.04 µM. The Ratio in data set [2] is 1.87. In the data set on Mus musculus [3], this compound yielded a Skin uptake of 2.7 µM.

`CCCCCCCN1C(=O)c2c3nc(cc4nc(cc5[nH]c(cc6[nH]c2c(c6C)C1=O)c(CC)c5C)C(C(C)OCCCCCC)=C4C)[C@@H](C)[C@@H]3CCC(=O)OC` (stereo not given in full) yielded a Tumor uptake in the data set with Mus musculus [1] of 8.04 µM. In addition, in data set [2], the Ratio came to 2.73. This compound also showed a Skin uptake in the data set with Mus musculus [3] of 2.95 µM. Also, the logP in data set [4] was determined as 10.83.

`CCCCCCN1C(=O)c2c3nc(cc4nc(cc5[nH]c(cc6[nH]c2c(c6C)C1=O)c(CC)c5C)C(C(C)OC)=C4C)[C@@H](C)[C@@H]3CCC(=O)OC` (stereo not given in full) came in with a Tumor uptake in the data set with Mus musculus [1] of 10.1 µM. Besides, the Ratio in data set [2] came to 2.24. The Skin uptake with Mus musculus [3] was 4.5 µM. Moreover, in data set [4] (read-out: logP), the logP was 7.82.

`CCCCCCOC(C)C1=C(C)c2cc3nc(c4c5[nH]c(cc6[nH]c(cc1n2)c(C)c6CC)c(C)c5C(=O)N(CCCCCC)C4=O)[C@@H](CCC(=O)OC)[C@@H]3C` (stereo not given in full): the Tumor uptake in the data set with Mus musculus [1] is 7.3 µM. The Ratio in data set [2] was 3.17. In addition, the Skin uptake in the data set on Mus musculus [3] was 2.3 µM. The logP in data set [4] turned out to be 10.32.

`CCCCCCCCCCCCN1C(=O)c2c3nc(cc4nc(cc5[nH]c(cc6[nH]c2c(c6C)C1=O)c(CC)c5C)C(C(C)OCCCCCC)=C4C)[C@@H](C)[C@@H]3CCC(=O)OC` (stereo not given in full) returned a Tumor uptake with Mus musculus [1] of 4.77 µM. Moreover, the Ratio in data set [2] worked out at 2.39. In the data set with Mus musculus [3], this compound came in with a Skin uptake of 2 µM.

Regarding `CCCCCCN1C(=O)c2c3nc(cc4nc(cc5[nH]c(cc6[nH]c2c(c6C)C1=O)c(CC)c5C)C(C(C)OCCC)=C4C)[C@@H](C)[C@@H]3CCC(=O)OC` (stereo not given in full), the Tumor uptake in the data set with Mus musculus [1] stood at 13.8 µM. Besides, the Ratio in data set [2] turned out to be 2.19. For the same compound, the Skin uptake in the data set with Mus musculus [3] was determined as 6.29 µM. Further, in data set [4] (read-out: logP), the logP was found to be 8.79.

For the compound `CCCCCCCCCOC(C)C1=C(C)c2cc3nc(c4c5[nH]c(cc6[nH]c(cc1n2)c(C)c6CC)c(C)c5C(=O)N(CCCCCC)C4=O)[C@@H](CCC(=O)OC)[C@@H]3C` (stereo not given in full), the Tumor uptake in the data set on Mus musculus [1] is 10.7 µM. For the same compound, the Ratio in data set [2] worked out at 3.02. Also, the Skin uptake in the data set on Mus musculus [3] was determined as 3.54 µM. The logP in data set [4] was 11.85.

Compound `CCCCCCCCCCN1C(=O)c2c3nc(cc4nc(cc5[nH]c(cc6[nH]c2c(c6C)C1=O)c(CC)c5C)C(C(C)OCCCCCC)=C4C)[C@@H](C)[C@@H]3CCC(=O)OC` (stereo not given in full) displayed a Tumor uptake in the data set with Mus musculus [1] of 5.18 µM. Also, the Ratio in data set [2] came to 2.88. Besides, the Skin uptake with Mus musculus [3] came to 1.8 µM.

For `CCCCCCCCCCCCN1C(=O)c2c3nc(cc4nc(cc5[nH]c(cc6[nH]c2c(c6C)C1=O)c(CC)c5C)C(C(C)OC)=C4C)[C@@H](C)[C@@H]3CCC(=O)OC` (stereo not given in full), the Tumor uptake in the data set on Mus musculus [1] came out at 15.48 µM. In addition, the Ratio in data set [2] was found to be 2.67. The same compound displayed a Skin uptake in the data set on Mus musculus [3] of 5.8 µM. Further, in data set [4], the log partition coefficient (logP) was 10.88.

As for `CCCCCCOC(C)C1=C(C)c2cc3nc(c4c5[nH]c(cc6[nH]c(cc1n2)c(C)c6CC)c(C)c5C(=O)N(C)C4=O)[C@@H](CCC(=O)OC)[C@@H]3C` (stereo not given in full), the Tumor uptake in the data set with Mus musculus [1] came to 6.42 µM. Also, in data set [2], the Ratio worked out at 3.61. In the data set with Mus musculus [3], this compound registered a Skin uptake of 1.78 µM. Besides, in data set [4] (read-out: logP), the logP amounted to 7.67.

Compound `CCCCCCCCCCCCOC(C)C1=C(C)c2cc3nc(c4c5[nH]c(cc6[nH]c(cc1n2)c(C)c6CC)c(C)c5C(=O)N(C)C4=O)[C@@H](CCC(=O)OC)[C@@H]3C` (stereo not given in full) registered a Tumor uptake with Mus musculus [1] of 6.21 µM. The Ratio in data set [2] turned out to be 3.57. Further, the Skin uptake in the data set on Mus musculus [3] turned out to be 1.74 µM. In addition, in data set [4], the logP was 10.73.

Compound `CCCCCCOC(C)C1=C(C)c2cc3nc(c4c5[nH]c(cc6[nH]c(cc1n2)c(C)c6CC)c(C)c5C(=O)N(CCC)C4=O)[C@@H](CCC(=O)OC)[C@@H]3C` (stereo not given in full) returned a Tumor uptake in the data set with Mus musculus [1] of 4.95 µM. For the same compound, the Ratio in data set [2] amounted to 3.34. Also, the Skin uptake with Mus musculus [3] stood at 1.48 µM. Besides, the logP in data set [4] (read-out: logP) is 8.79.

Regarding `CCCOC(C)C1=C(C)c2cc3nc(c4c5[nH]c(cc6[nH]c(cc1n2)c(C)c6CC)c(C)c5C(=O)N(CCC)C4=O)[C@@H](CCC(=O)OC)[C@@H]3C` (stereo not given in full), the Tumor uptake in the data set with Mus musculus [1] is 10.5 µM. Also, the Ratio in data set [2] was 2.19. Further, in the data set with Mus musculus [3], the Skin uptake is 4.8 µM. Moreover, the logP in data set [4] (read-out: logP) worked out at 7.26.

With `CCCCCCCCCCOC(C)C1=C(C)c2cc3nc(c4c5[nH]c(cc6[nH]c(cc1n2)c(C)c6CC)c(C)c5C(=O)N(CCCCCCCCCC)C4=O)[C@@H](CCC(=O)OC)[C@@H]3C` (stereo not given in full), the Tumor uptake with Mus musculus [1] stood at 5.56 µM. For the same compound, the Ratio in data set [2] was 3.21. The compound also came in with a Skin uptake with Mus musculus [3] of 1.73 µM.

Usually logP stands for a log measure of how a compound divides between an organic and an aqueous phase.
